Reference: ChEMBL document CHEMBL3745654, “N-Alkylated arylsulfonamides of (aryloxy)ethyl piperidines: 5-HT(7) receptor selectivity versus multireceptor profile” (Bioorg Med Chem, 2016)

Assays:
[1] = target: D(2) dopamine receptor (Homo sapiens, UniProt P14416); assay: Displacement of [3H]-Raclopride from human dopamine D2L receptor expressed in HEK293 cells incubated for 1 hr; type: cell-based
In short: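 Membranes from HEK293 cells stably expressing human D2L receptor, with [3H]-raclopride (74.4 Ci/mmol). Buffer: Tris-HCl, EDTA, MgCl2, 120 mM NaCl, 5 mM KCl, 1.5 mM CaCl2, ascorbate. Incubation 1 h at 37 °C, then filtration. Non-specific binding defined with (+)butaclamol. Triplicates at 7–8 concentrations (10^-11 to 10^-4 M). Ki by Cheng–Prusoff.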

[2] = target: T1, 5-hydroxytryptamine receptor 7 (Homo sapiens, UniProt P34969); assay: Displacement of [3H]-5-CT from human 5-HT7B receptor expressed in HEK293 cells incubated for 1 hr; type: cell-based
T1 sequence (P34969 whole entry): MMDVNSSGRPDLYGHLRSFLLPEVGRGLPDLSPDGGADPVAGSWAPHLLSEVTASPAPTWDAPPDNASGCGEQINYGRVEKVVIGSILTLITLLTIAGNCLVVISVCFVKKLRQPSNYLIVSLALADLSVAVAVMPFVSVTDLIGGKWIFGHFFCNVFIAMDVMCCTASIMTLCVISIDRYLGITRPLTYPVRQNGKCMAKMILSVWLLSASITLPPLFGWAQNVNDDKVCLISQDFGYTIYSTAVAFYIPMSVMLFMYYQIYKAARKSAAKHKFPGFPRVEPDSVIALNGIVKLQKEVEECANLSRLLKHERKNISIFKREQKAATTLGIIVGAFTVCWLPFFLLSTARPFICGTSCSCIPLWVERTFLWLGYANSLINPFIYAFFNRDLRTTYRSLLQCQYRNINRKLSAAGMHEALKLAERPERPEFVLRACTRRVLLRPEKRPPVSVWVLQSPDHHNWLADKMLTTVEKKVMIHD
In short: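 Membranes from HEK293 cells stably expressing human 5-HT7b receptor, with [3H]-5-CT (39.2 Ci/mmol). Buffer: 50 mM Tris-HCl, 4 mM MgCl2, pargyline, 0.1% ascorbate. Incubation 1 h at 37 °C, then rapid filtration and counting of filter radioactivity. Non-specific binding defined with 5-HT. Triplicates at 7–8 concentrations (10^-11 to 10^-4 M). Ki by Cheng–Prusoff.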

[3] = target: T1, 5-hydroxytryptamine receptor 7; assay: Antagonist activity at human 5-HT7B receptor expressed in HEK293 cells assessed as inhibition of 5-carboxamidotryptamine-induced cAMP production; type: functional, cell-based
In short: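 HEK293 cells stably expressing human 5-HT7b receptor. Compound's ability to inhibit cAMP production induced by 10 nM 5-CT was measured in triplicate at 8 concentrations (10^-11 to 10^-4 M). Kb = IC50/(1 + A/EC50), where A is agonist concentration.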

[4] = target: Sodium-dependent serotonin transporter (Rattus norvegicus) (UniProt P31652); assay: Displacement of [3H]-citalopram from rat cerebral cortex SERT at 1 uM; type: tissue-based
Chain of Sodium-dependent serotonin transporter (Rattus norvegicus) (P31652 whole entry): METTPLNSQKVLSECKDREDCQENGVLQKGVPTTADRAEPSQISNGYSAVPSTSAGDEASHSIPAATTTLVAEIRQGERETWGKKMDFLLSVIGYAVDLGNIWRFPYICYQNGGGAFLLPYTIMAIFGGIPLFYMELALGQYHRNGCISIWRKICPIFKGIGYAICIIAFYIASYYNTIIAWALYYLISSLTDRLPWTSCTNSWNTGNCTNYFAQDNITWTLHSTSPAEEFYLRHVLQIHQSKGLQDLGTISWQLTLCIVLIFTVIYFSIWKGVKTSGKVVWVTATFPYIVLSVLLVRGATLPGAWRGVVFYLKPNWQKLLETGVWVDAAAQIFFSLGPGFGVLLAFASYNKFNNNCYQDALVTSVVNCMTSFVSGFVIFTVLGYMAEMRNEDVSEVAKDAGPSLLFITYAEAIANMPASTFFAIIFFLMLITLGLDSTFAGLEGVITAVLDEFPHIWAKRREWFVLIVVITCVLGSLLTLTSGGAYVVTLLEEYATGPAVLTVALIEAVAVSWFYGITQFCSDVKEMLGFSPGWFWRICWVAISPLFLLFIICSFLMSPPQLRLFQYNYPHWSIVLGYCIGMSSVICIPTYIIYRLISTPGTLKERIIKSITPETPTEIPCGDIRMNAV

[5] = target: T2, 5-hydroxytryptamine receptor 1A (Homo sapiens, UniProt P08908); assay: Displacement of [3H]-8-OH-DPAT from human 5-HT1A receptor expressed in HEK293 cells incubated for 1 hr; type: cell-based
T2 sequence (P08908 whole entry): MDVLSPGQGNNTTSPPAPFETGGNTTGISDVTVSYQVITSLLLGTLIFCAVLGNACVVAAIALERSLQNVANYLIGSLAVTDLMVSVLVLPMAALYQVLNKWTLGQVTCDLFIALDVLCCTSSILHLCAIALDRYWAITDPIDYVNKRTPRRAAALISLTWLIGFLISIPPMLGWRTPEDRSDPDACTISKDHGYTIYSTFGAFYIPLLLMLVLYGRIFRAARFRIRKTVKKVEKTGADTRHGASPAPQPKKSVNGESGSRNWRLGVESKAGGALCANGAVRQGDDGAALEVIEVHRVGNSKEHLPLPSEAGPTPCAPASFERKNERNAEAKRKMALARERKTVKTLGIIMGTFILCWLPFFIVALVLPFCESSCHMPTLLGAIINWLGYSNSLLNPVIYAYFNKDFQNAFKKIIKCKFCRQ
In short: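 Membranes from HEK293 cells stably expressing human 5-HT1A receptor, with [3H]-8-OH-DPAT (187 Ci/mmol). Buffer: 50 mM Tris-HCl, 0.1 mM EDTA, 4 mM MgCl2, pargyline, 0.1% ascorbate. Incubation 1 h at room temperature, then filtration. Non-specific binding defined with 5-HT. Triplicates at 7–8 concentrations. Ki by Cheng–Prusoff.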

[6] = Half life in mouse liver microsomes at 20 uM at pH 7.4 incubated for 15 mins by UPLC/MS analysis in presence of NADPH; type: ADME
In short: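 Compound (20 µM) incubated with mouse liver microsomes (0.2 mg/ml) in 100 mM potassium phosphate, pH 7.4, 37 °C. Reaction started with NADPH-regenerating system; blank without NADPH run in parallel. Sampling at 5, 15, 30 and 60 min (some to 120 min), in duplicate. Levallorphan internal standard; UPLC/MS quantitation. t1/2 from ln % remaining vs time.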

[7] = target: 5-hydroxytryptamine receptor 2A (Homo sapiens, UniProt P28223); assay: Displacement of [3H]-ketanserin from human 5-HT2A receptor expressed in HEK293 cells incubated for 1 hr; type: cell-based
Chain of 5-hydroxytryptamine receptor 2A (P28223 whole entry): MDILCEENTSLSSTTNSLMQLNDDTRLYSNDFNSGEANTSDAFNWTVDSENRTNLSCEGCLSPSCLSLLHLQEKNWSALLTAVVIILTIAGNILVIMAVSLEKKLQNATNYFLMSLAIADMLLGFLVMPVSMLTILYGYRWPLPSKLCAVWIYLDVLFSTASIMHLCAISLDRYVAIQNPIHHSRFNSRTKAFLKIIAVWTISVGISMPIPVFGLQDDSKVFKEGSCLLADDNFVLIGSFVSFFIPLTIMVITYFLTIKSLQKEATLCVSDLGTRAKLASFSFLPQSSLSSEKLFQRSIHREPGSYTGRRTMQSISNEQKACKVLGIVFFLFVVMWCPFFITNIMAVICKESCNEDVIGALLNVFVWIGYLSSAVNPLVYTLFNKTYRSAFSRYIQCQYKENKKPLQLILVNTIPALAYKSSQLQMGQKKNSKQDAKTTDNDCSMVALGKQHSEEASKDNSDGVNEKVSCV
In short: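 Membranes from HEK293 cells stably expressing human 5-HT2A receptor, with [3H]-ketanserin (66.9 Ci/mmol). Incubation 1 h at 37 °C, then rapid filtration and counting. Triplicates at 7–8 concentrations (10^-11 to 10^-4 M). Ki by Cheng–Prusoff; means of at least three experiments.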

Chain of D(2) dopamine receptor (P14416 whole entry): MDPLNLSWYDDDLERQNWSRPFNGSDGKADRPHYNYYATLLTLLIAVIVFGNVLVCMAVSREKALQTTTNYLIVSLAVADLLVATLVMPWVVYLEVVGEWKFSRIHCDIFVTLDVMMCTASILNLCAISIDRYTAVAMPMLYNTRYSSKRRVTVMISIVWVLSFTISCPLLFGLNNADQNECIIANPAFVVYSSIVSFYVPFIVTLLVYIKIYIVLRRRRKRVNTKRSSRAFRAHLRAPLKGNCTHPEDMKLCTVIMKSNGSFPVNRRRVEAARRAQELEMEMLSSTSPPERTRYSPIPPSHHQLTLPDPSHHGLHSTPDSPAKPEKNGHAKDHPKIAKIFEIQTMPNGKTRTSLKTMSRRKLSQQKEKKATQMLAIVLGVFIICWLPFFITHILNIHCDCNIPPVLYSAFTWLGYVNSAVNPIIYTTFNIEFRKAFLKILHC

Row | SMILES | Ki [1] [nM] | Ki [2] [nM] | Kb [3] [nM] | inhibition [4] [%] | Ki [5] [nM] | half-life at 20 µM [6] [min] | Ki [7] [nM]
1 | CN(C1CCN(CCOc2ccccc2C(C)(C)C)CC1)S(=O)(=O)c1cnn(C)c1 | 280 | 58 | 82 | < 20 | 9630 | 20 | 557
2 | Cn1cc(S(=O)(=O)N(CC2CC2)C2CCN(CCOc3ccccc3C(C)(C)C)CC2)cn1 | 230 | 49 | 64 | < 20 | 17800 | 44.5 | 1480
3 | Cn1cc(S(=O)(=O)N(CC2CC2)C2CCN(CCOc3ccccc3-c3ccccc3)CC2)cn1 | 16 | 10 | 79 | < 20 | 159 | 62 | 30
4 | CN(C1CCN(CCOc2ccccc2-c2ccccc2)CC1)S(=O)(=O)c1cnn(C)c1 | 35 | 7 | 41 | < 20 | 80 | 26.2 | 58
